Laboratory results: paper PMC4480188 (Experimental parasitology, 2015)
Values joined by “and” are separate entries in the source; they are usually repeats but may differ in a detail not shown here. Equal values may be shown once. “Also recorded” adds a separate entry of the source. Read-outs that look alike come from different tables or passages of the source. Marks after values point to notes of the source that are not given here. One block for each compound: values may come before it.

How the values were obtained:
[1] = system: human normal skin fibroblast FF 2441 cells; details: read-out: IC50, FF 2441 cells; MTS assay, ± SEM; ref Robertson et al. (2014); cited from earlier work
P. falciparum 3D7 = experiment: Antimalarial activity by SYBR Green assay; format: cell-based, Plasmodium falciparum; details: for IC50: mean of three independent experiments ± SEM; for Antimalarial activity: summary of IC50 results
[2] = system: human metastatic melanoma UACC 903 cells; details: read-out: IC50, UACC 903 cells; MTS assay, ± SEM; ref Robertson et al. (2014); cited from earlier work
[3] = system: P. falciparum gametocytes; format: cell-based, Plasmodium falciparum; details: 48 h
In short: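 Gametocytes came from P. falciparum cultured continuously for 6–8 weeks at >10% parasitemia, with weekly sorbitol synchronization, in human erythrocytes at 37 °C under 5% O2/5% CO2/90% N2. Gametocyte cultures were exposed to test compound at 10 or 20 μM for 48 h alongside untreated controls. Giemsa-stained smears of culture pellets were then examined by light microscopy for gametocyte morphology.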

[4] = system: P. falciparum 3D7 parasites (asexual stage, ring stage); format: cell-based, Plasmodium falciparum; details: for Antimalarial activity, ranking among the three compounds tested: 2.5-20 μM, 24-72 h, microscopy
In short: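 Sorbitol-synchronized P. falciparum 3D7 in human erythrocytes (37 °C, 5% O2/5% CO2/90% N2) was treated at ring stage (8–10 h post-invasion, 4–6% parasitemia) with 2.5, 5, 10 or 20 μM test compound, or left untreated. Aliquots were taken at 24, 48 and 72 h for Giemsa-stained thin smears. Percent parasitemia and stage (rings, trophozoites, schizonts) were scored by light microscopy.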

[5] = 2.5 μM, 48 h, treated at ring stage
[6] = 2.5 μM, 72 h, treated at ring stage
[7] = 5 μM, 24 h, treated at ring stage
[8] = 5 μM, 48 h, treated at ring stage
[9] = 5 μM, 72 h, NVP = no viable parasites
[10] = 10 μM, 24 h, treated at ring stage
[11] = 10 μM, 72 h, NVP = no viable parasites
[12] = 20 μM, 24 h, NVP = no viable parasites
[13] = 20 μM, 48 h, ring-stage (R) parasites, NVP = no viable parasites
[14] = 20 μM, 72 h, NVP = no viable parasites
[15] = up to 20 μM, 48 h, ring stage treated
[16] = 10 μM, 48 h, ring-stage (R) parasites

Structure (SMILES): CC(C)c1ccc2c(c1)CC[C@H]1[C@](C)(CNC(c3ccccc3)(c3ccccc3)c3ccccc3)CCC[C@]21C [2f]
- IC50 [1]: > 100 µM
- Inhibition of parasite growth (P. falciparum 3D7; 20 μM, 72 h): not inhibitory
- IC50 (P. falciparum 3D7; read-out: IC50, 3D7, 72 h): ~90.6 µM and 90.6 µM
- IC50 [2]: > 100 µM

Structure (SMILES): CC(C)c1ccc2c(c1)CCC1C(C)(CNC(=O)c3ccccc3)CCCC21C (stereo not drawn) [2d, N-dehydroabietylbenzamide]
- IC50 [1]: > 100 µM
- IC50 (P. falciparum 3D7; read-out: IC50, 3D7, 72 h): 0.36 ± 0.13 µM
- Antimalarial activity (P. falciparum 3D7): good to excellent antimalarial activity; also recorded: most potent antimalarial activity
- IC50 [2]: > 100 µM

Structure (SMILES): CCC(=O)NCC1(C)CCCC2(C)c3ccc(C(C)C)cc3CCC12 (stereo not drawn) [2c, N-dehydroabietylpropionamide]
- IC50 [1]: > 100 µM
- Inhibition of parasite growth (P. falciparum 3D7; 20 μM, 72 h): complete inhibition
- IC50 (P. falciparum 3D7; read-out: IC50, 3D7, 72 h): 13.3 ± 0.44 µM
- Antimalarial activity (P. falciparum 3D7): good to excellent antimalarial activity
- IC50 [2]: 89.4 ± 3.3 µM

Structure (SMILES): CC(C)c1ccc2c(c1)CC[C@H]1[C@](C)(CN)CCC[C@]21C [compound 1, dehydroabietylamine]
- Gametocidal effect ([3]; 10 μM): gametocytes shrunk and condensed into non-viable, rounded condensed bodies
- Gametocidal effect ([3]; 20 μM): completely lysed gametocytes
- IC50 [1]: 8.9 ± 0.68 µM
- Percent parasitemia and parasite growth stage [4, 5]: 10.3 ± 1.3 (R) %
- Percent parasitemia and parasite growth stage [4, 6]: 9.1 ± 0.5 (T) ^b %
- Percent parasitemia and parasite growth stage [4, 7]: 5.5 ± 0.3 (T) %
- Percent parasitemia and parasite growth stage [4, 8]: 6.1 ± 1.5 (T, S, R) %
- Percent parasitemia and parasite growth stage [4, 9]: NVP
- Percent parasitemia and parasite growth stage [4, 10]: 3.3 ± 0.3 (T) %
- Parasites developed into trophozoites ([4]; 10 μM, 24 h treatment): ~ 60%
- Remaining trophozoites still at the trophozoite and schizont stages, unhealthy ([4]; 10 μM, 48 h): ~ 73%
- Percent parasitemia and parasite growth stage ([4]; 10 μM, 48 h, ring-stage (R) parasites, listed as Dehydroabietylamine): 2.5 ± 0.2%
- Percent parasitemia and parasite growth stage ([4]; 10 μM, 48 h, ring-stage (R) parasites, listed as dehydroabietylamine): ~ 2.5%
- Percent parasitemia and parasite growth stage [4, 11]: NVP
- Trophozoites matured into healthy schizonts ([4]; 10 μM, by 48 h): ~ 27%
- Effect on parasite development ([4]; 20 μM, 24 h): completely inhibited parasite development into trophozoites
- Percent parasitemia and parasite growth stage [4, 12]: NVP^c
- Percent parasitemia and parasite growth stage [4, 13]: NVP
- Percent parasitemia and parasite growth stage [4, 14]: NVP
- Antimalarial activity, ranking among the three compounds tested [4]: most active
- IC50 (P. falciparum 3D7; read-out: IC50, 3D7, 72 h): 1.8 ± 0.22 µM
- Inhibition of parasite growth (P. falciparum 3D7; [15]): efficiently inhibited parasite growth in a dose dependent manner
- IC50 [2]: 1.4 ± 0.24 µM

Further lines, with some results ahead:

- IC50 (P. falciparum 3D7; Plasmodium falciparum, 3D7, 72 h, read-out: IC50, 3D7, 72 h): ~82 µM
Structure (SMILES): CC(C)C1=CC2=CC[C@@H]3[C@](C)(CCC[C@@]3(C)C(=O)O)[C@H]2CC1 [compound 3, abietic acid]
- Gametocidal effect ([3]; 10 and 20 μM): no activity; also recorded: no effect on gametocytes
- IC50 [1]: > 100 µM
- Percent parasitemia and parasite growth stage [4, 5]: 21.6 ± 1.0 (R) %
- Percent parasitemia and parasite growth stage [4, 6]: 20.6 ± 1.2 (T) %
- Percent parasitemia and parasite growth stage [4, 7]: 6.0 ± 0.3 (T) %
- Percent parasitemia and parasite growth stage [4, 8]: 22.0 ± 1.3 (R) %
- Percent parasitemia and parasite growth stage [4, 9]: 20.6 ± 0.4 (T) %
- Percent parasitemia and parasite growth stage [4, 10]: 5.7 ± 0.3 (T) %
- Percent parasitemia and parasite growth stage [4, 16]: 22.3 ± 0.6 (R) %
- Percent parasitemia and parasite growth stage [4, 11]: 20.0 ± 0.2 (T) %
- Percent parasitemia and parasite growth stage [4, 12]: 5.9 ± 0.4 (T) %
- Percent parasitemia and parasite growth stage [4, 13]: 20.6 ± 0.9 (R) %
- Percent parasitemia and parasite growth stage [4, 14]: 15.1 ± 0.3 (T) %
- Effect on parasite growth ([4]; 20 μM, second life cycle): noticeably inhibit parasite growth
- Effect on parasite growth ([4]; 2.5, 5, and 10 μM, 72 h culturing period): no effect on parasite growth
- Antimalarial activity, ranking among the three compounds tested [4]: negligibly active
- Inhibition of parasite growth (P. falciparum 3D7; [15]): negligible activity
- IC50 [2]: > 100 µM

- IC50 (P. falciparum 3D7; read-out: IC50, 3D7, 72 h): 8.2 ± 0.48 µM
Structure (SMILES): CC(C)C1=CC2=CC[C@H]3[C@](C)(CN)CCC[C@]3(C)[C@H]2CC1 [4d, abietylamine]
- IC50 [1]: 8.3 ± 0.41 µM
- Percent parasitemia and parasite growth stage [4, 5]: 20.4 ± 1.3 (R) %
- Percent parasitemia and parasite growth stage [4, 6]: 10.0 ± 0.5 (T) %
- Inhibition of parasite growth ([4]; 2.5 μM, by 72 h): about 50%
- Percent parasitemia and parasite growth stage [4, 7]: 6.0 ± 0.4 (T) %
- Percent parasitemia and parasite growth stage [4, 8]: 16.1 ± 1.5 (R) %
- Percent parasitemia and parasite growth stage [4, 9]: 9.0 ± 0.4 (T) ^b %
- Percent parasitemia and parasite growth stage [4, 10]: 4.3 ± 0.4 (T) %
- Percent parasitemia and parasite growth stage [4, 16]: 10.1 ± 0.6%
- Percent parasitemia and parasite growth stage [4, 11]: 8.3 ± 0.1 (T) ^b %
- Percent parasitemia and parasite growth stage [4, 12]: 3.7 ± 0.3 (T) %
- Parasites developed into trophozoites ([4]; 20 μM, 24 h period): ~ 60%
- Percent parasitemia and parasite growth stage ([4]; 20 μM, 48 h, ring-stage (R) parasites, NVP = no viable parasites, listed as Abietylamine): 2.4 ± 0.5%
- Percent parasitemia and parasite growth stage ([4]; 20 μM, 48 h, ring-stage (R) parasites, NVP = no viable parasites, listed as abietylamine): ~ 2.4%
- Parasites at the trophozoite and schizont stages ([4]; 20 μM, 48 h, share of those that developed into trophozoites): ~ 45%
- Percent parasitemia and parasite growth stage [4, 14]: NVP ^b
- Effect on parasites ([4]; 20 μM, by 72 h): completely killed the parasites
- Antimalarial activity, ranking among the three compounds tested [4]: moderately active
- IC50 [2]: 2.1 ± 0.25 µM
